Results as given in ChEMBL document CHEMBL1155802, “Synthesis, DNA binding, and cytotoxic evaluation of new analogs of diallyldisulfide, an active principle of garlic” (Bioorg Med Chem, 2008).

Columns and labels:
[1] = Binding affinity to GC(d(GC)7) oligonucleotide assessed as change in melting temperature by thermal denaturation assay
[2] = Binding affinity to AT(d(AT)10) oligonucleotide assessed as melting temperature at pH 7.4 by thermal denaturation assay
[3] = Binding affinity to GC(d(GC)7) oligonucleotide assessed as melting temperature at pH 7.4 by thermal denaturation assay
Rattus norvegicus [4] = experiment: Decrease in hepatic triglyceride level in hypercholesterolemic Wistar rat at 20 mg/kg, po for 1 week with diet; type: functional
In short: (§1)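 Adult male Wistar rats (100–120 g) were used, six per group. They received 5% cholesterol diet for 1 week, then cholesterol-rich diet plus compound at 20 mg/Kgwt, as a suspension in water, po, during week 2. Controls were saline-fed and cholesterol-only groups. Hepatic and serum cholesterol and triglycerides were measured by enzymatic assays. Values are mean ± SE from duplicate assays, compared with the hypercholesterolemic group.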

Rattus norvegicus [5] = experiment: Decrease in serum cholesterol level in hypercholesterolemic Wistar rat at 20 mg/kg, po for 1 week with diet; type: functional; in short: as §1
DNA [6] = experiment: Binding affinity to calf thymus DNA assessed as change in melting temperature by thermal denaturation assay; type: nucleic-acid assay; conditions: Bos taurus
DNA [7] = experiment: Binding affinity to calf thymus DNA assessed as binding constant at DNA melting temperature at 12.5 uM; type: nucleic-acid assay; conditions: Bos taurus
In short: (§2)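 Binding constants came from absorbance at 260 nm versus temperature, 25 to 100 °C at 1 °C/min. Conditions were 20 mM sodium phosphate pH 7.4, 100 mM NaCl, 2.5 μM DNA (bp) and a saturating 12.5 μM analog.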

Rattus norvegicus [8] = experiment: Decrease in serum triglyceride level in hypercholesterolemic Wistar rat at 20 mg/kg, po for 1 week with diet; type: functional; in short: as §1
[9] = Binding affinity to GC(d(GC)7) oligonucleotide assessed as binding constant at DNA melting temperature at 12.5 uM; in short: as §2
Hepatocyte = experiment: Cytotoxicity against rat primary hepatocytes after 24 hrs by MTT assay; type: cell-based
In short: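 Hepatocytes were isolated from rat liver and cultured in DMEM with 10% FBS at 37 °C under 5% CO2/[…]. Cells were seeded at 1×10^5 cells/ml and exposed to analog at 1–1000 µM for 24 h. MTT was then added for 4 h, formazan was dissolved in DMSO, and A540 was read. Each dose was run in triplicate, and IC50 was derived from mean OD versus concentration curves.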

DNA [10] = experiment: Binding affinity to calf thymus DNA assessed as melting temperature at pH 7.4 by thermal denaturation assay; type: nucleic-acid assay; conditions: Bos taurus
[11] = Binding affinity to AT(d(AT)10) oligonucleotide assessed as change in melting temperature by thermal denaturation assay
Rattus norvegicus [12] = experiment: Decrease in hepatic cholesterol level in hypercholesterolemic Wistar rat at 20 mg/kg, po for 1 week with diet; type: functional; in short: as §1

| SMILES | ΔTm [1] [°C] | Tm [2] [°C] | Tm [3] [°C] | Activity (Rattus norvegicus [4]) [mg/dL] | Activity (Rattus norvegicus [5]) [mg/dL] | ΔTm (DNA [6]) [°C] | K (DNA [7]) [×10⁵ /M] | Activity (Rattus norvegicus [8]) [mg/dL] | K [9] [×10⁶ /M] | IC50 (Hepatocyte) [µM] | Tm (DNA [10]) [°C] | ΔTm [11] [°C] | Activity (Rattus norvegicus [12]) [mg/dL] |
| --- | --- | --- | --- | --- | --- | --- | --- | --- | --- | --- | --- | --- | --- |
| Clc1ccccc1/C=C/CSSC/C=C/c1ccccc1Cl | 6 | 49 | 93 | 19.28 | 37.29 | 8 | 4.03 | 32.87 | 6.9 | 425 | 81 | -3 | 1.87 |
| Clc1ccc(/C=C/CSSC/C=C/c2ccc(Cl)cc2Cl)c(Cl)c1 | 6 | 51 | 93 | 20.61 | 42.15 | 8 | – | 34.65 | – | 350 | 81 | -1 | 2.04 |
| CC[C@H](C)C(=O)O[C@H]1C[C@@H](C)C=C2C=C[C@H](C)[C@H](CC[C@@H]3C[C@@H](O)CC(=O)O3)[C@H]21 [LOVASTATIN] | – | – | – | 17.35 | 36.21 | – | – | 31.98 | – | – | – | – | 1.6 |
| FC(F)(F)c1ccc(/C=C/CSSC/C=C/c2ccc(C(F)(F)F)cc2)cc1 | 4 | 52 | 91 | 20.57 | 42.69 | 5 | – | 35.09 | – | 140 | 78 | 0 | 2.12 |
| Fc1ccc(/C=C/CSSC/C=C/c2ccc(F)cc2)cc1 | 5 | 51 | 92 | 21.03 | 42.15 | 6 | – | 35.54 | – | 155 | 79 | -1 | 2.07 |
| O=[N+]([O-])c1ccc(/C=C/CSSC/C=C/c2ccc([N+](=O)[O-])cc2)cc1 | 7 | 52 | 94 | 19.8 | 38.37 | 7 | – | 33.32 | – | 335 | 80 | 0 | 1.97 |
| Brc1ccccc1/C=C/CSSC/C=C/c1ccccc1Br | 5 | 52 | 92 | 21.41 | 41.07 | 7 | – | 35.54 | – | 365 | 80 | 0 | 2.07 |
| Brc1ccc(/C=C/CSSC/C=C/c2ccc(Br)cc2Br)c(Br)c1 | 6 | 50 | 93 | 21.79 | 41.61 | 8 | – | 34.65 | – | 275 | 81 | -2 | 2.12 |
| C=CCS[S+]([O-])CC=C (configuration not stated) [ALLICIN] | – | – | – | 20.34 | 42.69 | – | – | 36.86 | – | – | – | – | 2.15 |
